We go through 25 molecules from ChEMBL document CHEMBL4043300, “2 H-1,2,3-Triazole-Based Dipeptidyl Nitriles: Potent, Selective, and Trypanocidal Rhodesain Inhibitors by Structure-Based Design” (J Med Chem, 2018).

Values after ≈ are worked out from the molar mass of the structure shown.

One data set has as its target Procathepsin L (Homo sapiens, UniProt P07711). Description: Inhibition of human CatL using Cbz-Phe-Arg-AMC as substrate measured over 30 mins by fluorimetric method. In short, it runs like this:
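Human cathepsin L in a fluorimetric assay in 50 mM Tris pH 6.5, 5 mM EDTA, 200 mM NaCl, 0.005% Brij35 at 25 °C. Ki was calculated from IC50 by Cheng-Prusoff. Value is the average of two measurements, each in duplicate.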

Data set [1] is described as follows: Selectivity index, ratio of Ki for human CatL to Ki for Trypanosoma brucei rhodesiense rhodesain. The method, boiled down: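 Ki(hCatL)/Ki(RD). Fluorimetric assays at 25 °C: RD in 50 mM sodium acetate pH 5.5; hCatL in 50 mM Tris pH 6.5; both buffers with 5 mM EDTA, 200 mM NaCl, 0.005% Brij35. Ki derived from IC50 by Cheng-Prusoff. Each value is the mean of two measurements, each done in duplicate.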

For another data set, the target named is Rhodesain (Trypanosoma brucei rhodesiense, UniProt Q95PM0). Description: Inhibition of Trypanosoma brucei rhodesiense rhodesain using Cbz-Phe-Arg-AMC as substrate by fluorimetric method. In short, it runs like this: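 Fluorescence-based assay run at 25 °C in 50 mM sodium acetate pH 5.5 with 5 mM EDTA, 200 mM NaCl and 0.005% Brij35. IC50 values were converted to Ki with the Cheng-Prusoff equation. Values are the average of two measurements, each done in duplicate.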
Rhodesain, sequence (Q95PM0 whole entry): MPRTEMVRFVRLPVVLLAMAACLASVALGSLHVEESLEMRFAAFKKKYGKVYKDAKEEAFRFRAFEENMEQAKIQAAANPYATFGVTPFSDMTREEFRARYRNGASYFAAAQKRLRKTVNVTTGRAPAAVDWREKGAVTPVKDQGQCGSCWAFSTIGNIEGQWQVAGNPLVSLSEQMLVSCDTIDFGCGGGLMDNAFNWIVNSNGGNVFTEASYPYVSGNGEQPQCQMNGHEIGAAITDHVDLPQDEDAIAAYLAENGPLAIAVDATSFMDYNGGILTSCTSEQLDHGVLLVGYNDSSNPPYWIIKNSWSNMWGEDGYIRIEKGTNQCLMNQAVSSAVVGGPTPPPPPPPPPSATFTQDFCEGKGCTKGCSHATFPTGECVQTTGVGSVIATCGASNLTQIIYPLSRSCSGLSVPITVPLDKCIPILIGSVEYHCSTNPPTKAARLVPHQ

Another data set deals with L6. Description: Cytotoxicity against rat L6 cells after 72 hrs by Alamar blue assay. The format is cell-based. The following applies: L6, 72 h. In short, it runs like this:
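Rat skeletal myoblast L6 cells in an Alamar Blue growth-inhibition assay. Value is the mean of at least 2 measurements.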
(Alamar Blue is a resazurin reagent that responds to reducing activity.)

Data set [2] is described as follows: Selectivity index, ratio of IC50 for rat L6 cells to IC50 for bloodstream form of Trypanosoma brucei rhodesiense STIB 900. The following applies: read-out: Ratio IC50. The format is toxicity. In short, it runs like this:
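Ratio of L-6 rat skeletal myoblast IC50 to T. b. rhodesiense STIB 900 bloodstream trypomastigote IC50, both from Alamar Blue growth-inhibition assays. Each IC50 is the mean of at least 2 measurements.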

Data set [3] has as its system Trypanosoma brucei rhodesiense. Nature of the data set: Antitrypanosomal activity against bloodstream form of Trypanosoma brucei rhodesiense STIB 900 assessed as parasite growth inhibition after 72 hrs by Alamar blue assay. The format is functional. The following applies: STIB 900, 72 h. The method, boiled down:
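Standard 72 h growth-inhibition assay with STIB 900 bloodstream trypomastigotes and Alamar Blue read-out. Value is the mean of at least 2 measurements.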

Data set [4] can be described thus: Solubility of the compound at pH 6.5 by LYSA. Type of data set: physicochemical. The following applies: buffer. The method, boiled down:
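Lyophilization solubility assay at pH 6.5.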

Data set [5] in a line: Octanol-water intrinsic distribution co-efficient, log D of the compound at 100 uM at pH 7.4 after 16 to 22 hrs by CAMDIS assay. Type of data set: physicochemical. The method, boiled down:
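Octanol/aqueous buffer (pH 7.4) intrinsic distribution coefficient measured in the CAMDIS carrier-mediated distribution system.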

Procathepsin L, sequence (P07711 whole entry): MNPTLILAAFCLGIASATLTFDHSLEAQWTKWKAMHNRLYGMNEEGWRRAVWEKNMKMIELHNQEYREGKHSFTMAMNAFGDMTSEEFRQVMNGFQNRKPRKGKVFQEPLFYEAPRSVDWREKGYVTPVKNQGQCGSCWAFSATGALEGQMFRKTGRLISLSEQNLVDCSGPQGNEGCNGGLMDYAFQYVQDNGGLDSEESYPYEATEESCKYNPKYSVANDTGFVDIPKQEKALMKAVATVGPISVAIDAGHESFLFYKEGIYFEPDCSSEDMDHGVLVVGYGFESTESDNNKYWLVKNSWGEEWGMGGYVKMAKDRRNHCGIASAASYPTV

On to `N#CC1(NC(=O)[C@H](Cc2ccc(OCC3CCC3)c(Cl)c2)NC(=O)c2cnn(-c3ccc(F)cc3)n2)CC1`, for which the Ki (as a rule, the equilibrium dissociation constant of an inhibitor or competing ligand from its target) at Procathepsin L worked out at 314 nM; on Rhodesain, 16 nM. For the same molecule, the Ratio Ki in data set [1] turned out to be 20. The half-inhibitory concentration (IC50) (commonly the concentration needed to halve the response being measured) with L6 was found to be 7600 nM; in data set [3] it was 27 nM. Besides, in data set [2], the selectivity ratio came to 281. Moreover, the solubility (in general, the concentration that dissolves in the medium under given conditions) in data set [4] was under 0.3 µg/mL.
Take `N#CC1(NC(=O)[C@H](Cc2ccc(OC(F)(F)F)c(Cl)c2)NC(=O)c2cnn(C3CCCCC3)n2)CC1`: the figures for the Ki at Procathepsin L and on Rhodesain were 82 nM and 12 nM, respectively. In addition, the Ratio Ki in data set [1] amounted to 6.8. Besides, the IC50 was determined as 31000 nM in the data set on L6 and 6 nM in data set [3]. In addition, the selectivity ratio in data set [2] is 5170. This molecule returned a solubility in data set [4] of 0.3 µg/mL (≈ 0.572 µM).
For `N#CC1(NC(=O)[C@H](Cc2ccc(OCC3CC3)c(Cl)c2)NC(=O)c2cnn(-c3ccc(F)cc3)n2)CC1`, the inhibition constant Ki on Procathepsin L was in the range of 181 to 314 nM; on Rhodesain it was 9 to 16 nM. In addition, in data set [1], the Ratio Ki lay in the range of 18 to 507. Further, the IC50 in data set [3] was 27 to 190 nM.
For the molecule `N#Cc1ccccc1C[C@H](NC(=O)c1cnn(-c2ccc(F)cc2)n1)C(=O)NC1(C#N)CC1`, the Ratio Ki in data set [1] was 18 to 507. Moreover, on Rhodesain, the Ki lay within 7.4 to 597 nM.
In the same order, the values of `N#CC1(NC(=O)[C@H](Cc2ccccc2C(F)(F)F)NC(=O)c2cnn(-c3ccc(F)cc3)n2)CC1` are 18 to 507 and 7.4 to 597 nM.
With `Cc1ccc(C(=O)Nc2ccc(S(=O)(=O)O)c3cc(S(=O)(=O)O)cc(S(=O)(=O)O)c23)cc1NC(=O)c1cccc(NC(=O)Nc2cccc(C(=O)Nc3cc(C(=O)Nc4ccc(S(=O)(=O)O)c5cc(S(=O)(=O)O)cc(S(=O)(=O)O)c45)ccc3C)c2)c1` [SURAMIN], in data set [3], the IC50 is 46 nM.
As to `N#CC1(NC(=O)[C@H](Cc2ccc(Cl)cc2)NC(=O)c2cnn(-c3ccc(F)cc3)n2)CC1`, the Ki is 1520 nM on Procathepsin L and 3 nM on Rhodesain. In addition, the Ratio Ki in data set [1] was determined as 507. The 50% inhibitory concentration (IC50) with L6 was over 10000 nM; in data set [3], 6 nM. For the same molecule, the logD (in general, lipophilicity at a set pH, counting ionised and neutral species) at 100 µM in data set [5] worked out at 3.97. Besides, in data set [4], the solubility was under 0.3 µg/mL.
As for `N#CC1(NC(=O)[C@H](Cc2ccc(OC(F)(F)F)c(Cl)c2)NC(=O)c2cnn(-c3ccc(Br)cc3)n2)CC1`, the Ki at Procathepsin L worked out at 1080 nM; on Rhodesain, 25 nM. In addition, the Ratio Ki in data set [1] was determined as 43. Further, the results for the IC50 (with L6; in data set [3]) were 7600 nM and 28 nM, respectively. The selectivity ratio in data set [2] is 271. For the same molecule, the solubility in data set [4] was under 0.3 µg/mL.
As to `N#CC1(NC(=O)[C@H](Cc2ccc(OC(F)(F)F)c(Cl)c2)NC(=O)c2cnn(-c3ccc(Cl)cc3)n2)CC1`, the Ki on Procathepsin L came to 467 nM; at Rhodesain, 10 nM. In data set [1], the Ratio Ki turned out to be 47. Moreover, the IC50 with L6 came out at 8300 nM; in data set [3], 22 nM. The selectivity ratio in data set [2] was determined as 377. In addition, the solubility in data set [4] is under 0.3 µg/mL.
Take `N#Cc1ccc(C[C@H](NC(=O)c2cnn(-c3ccc(F)cc3)n2)C(=O)NC2(C#N)CC2)cc1Cl`: the Ki at Procathepsin L was determined as 253 nM; at Rhodesain, 7 nM. In data set [1], the Ratio Ki worked out at 36. For the same molecule, the IC50 in the data set with L6 is over 10000 nM; in data set [3], 6 nM. The logD at 100 µM in data set [5] is 3.63. In addition, the solubility in data set [4] was under 0.3 µg/mL.
Take `CSc1ccc(-n2ncc(C(=O)N[C@@H](Cc3ccc(OC(F)(F)F)c(Cl)c3)C(=O)NC3(C#N)CC3)n2)cc1`: the inhibitory constant (Ki) amounted to 1120 nM at Procathepsin L and 19 nM on Rhodesain. Further, the Ratio Ki in data set [1] was 59. Besides, the figures for the IC50 (in the data set with L6; in data set [3]) were over 10000 nM and 67 nM, respectively. The molecule also yielded a solubility in data set [4] of under 0.3 µg/mL.
Take `N#CC1(NC(=O)[C@H](Cc2ccccc2)NC(=O)c2cnn(-c3ccc(F)cc3)n2)CC1`: the Ratio Ki in data set [1] lay in the range of 18 to 507. The inhibition constant (Ki) on Rhodesain is 7.4 to 597 nM.
Consider `N#CC1(NC(=O)[C@H](Cc2cccc(Cl)c2)NC(=O)c2cnn(-c3ccc(F)cc3)n2)CC1`, for which, in data set [1], the Ratio Ki fell in the range of 18 to 507. The molecule further gave an inhibitory constant (Ki) at Rhodesain of 7.4 to 597 nM.
Turning to `N=C(N)c1ccc(OCCCCCOc2ccc(C(=N)N)cc2)cc1` [PENTAMIDINE], in data set [3], the 50% inhibitory concentration (IC50) came out at 9 nM.
Take `N#CC1(NC(=O)[C@H](Cc2ccc(OC(F)(F)F)c(Cl)c2)NC(=O)c2cnn(C3CC(F)(F)C3)n2)CC1`: the Ki came to 76 nM at Procathepsin L and 41 nM at Rhodesain. Moreover, the Ratio Ki in data set [1] amounted to 1.5. The values for the half-inhibitory concentration (IC50) (in the data set on L6; in data set [3]) were 50000 nM and 9 nM, respectively. Also, in data set [2], the selectivity ratio amounted to 5560. Further, the pH-dependent lipophilicity (logD) at 100 µM in data set [5] was determined as 3.89. The molecule further gave a solubility in data set [4] of 2.2 µg/mL (≈ 4.13 µM).
In the case of `N#CC1(NC(=O)[C@H](Cc2ccccc2Cl)NC(=O)c2cnn(-c3ccc(F)cc3)n2)CC1`, the Ratio Ki in data set [1] was 18 to 507. Further, the Ki at Rhodesain was in the range of 7.4 to 597 nM.
Regarding `COCCOc1ccc(C[C@H](NC(=O)c2cnn(-c3ccc(F)cc3)n2)C(=O)NC2(C#N)CC2)cc1Cl`, the Ki lay in the range of 181 to 314 nM at Procathepsin L and 9 to 16 nM on Rhodesain. Further, the Ratio Ki in data set [1] was in the range of 18 to 507. Also, the concentration for half-maximal inhibition (IC50) in data set [3] is 27 to 190 nM.
As to `N#CC1(NC(=O)[C@H](Cc2ccc(OCc3ccccc3)cc2)NC(=O)c2cnn(-c3ccc(F)cc3)n2)CC1`, the Ki at Procathepsin L is 1470 nM; at Rhodesain, 17 nM. In data set [1], the Ratio Ki came to 87. The 50% inhibitory concentration (IC50) is over 10000 nM in the data set with L6 and 19 nM in data set [3]. Further, in data set [4], the solubility was under 0.3 µg/mL.
For `CSc1ccc(OCc2ncc([N+](=O)[O-])n2C)cc1` [FEXINIDAZOLE], the concentration for half-maximal inhibition (IC50) in data set [3] is 1710 to 2930 nM.
In the case of `CC1CS(=O)(=O)CCN1/N=C/c1ccc([N+](=O)[O-])o1` (stereo not given) [NIFURTIMOX], the IC50 in data set [3] stood at 1440 nM.
Regarding `N#CC1(NC(=O)[C@H](Cc2ccc(OC(F)(F)F)c(Cl)c2)NC(=O)c2cnn(C3CCC3)n2)CC1`, the Ki at Procathepsin L and on Rhodesain was 11 nM in each case. Besides, the Ratio Ki in data set [1] amounted to 1. Besides, the IC50 was 48000 nM in the data set on L6 and 1 nM in data set [3]. Also, the selectivity ratio in data set [2] is 48000. The molecule also yielded a log distribution coefficient (logD) at 100 µM in data set [5] of 3.88. In addition, the solubility in data set [4] is 11 µg/mL (≈ 22.1 µM).
For the molecule `N#CC1(NC(=O)[C@H](Cc2ccc(Cl)c(Cl)c2)NC(=O)c2cnn(C3CCOCC3)n2)CC1`, the values for the inhibitory constant (Ki) at Procathepsin L and on Rhodesain were 93 nM and 4 nM, respectively. For the same molecule, the Ratio Ki in data set [1] is 23. The 50% inhibitory concentration (IC50) in the data set with L6 is over 100000 nM; in data set [3], 23 nM.
In the case of `N#CC1(NC(=O)[C@H](Cc2ccc(Cl)c(Cl)c2)NC(=O)c2cnn(C3CCC3)n2)CC1`, the Ki on Procathepsin L stood at 7 nM; at Rhodesain, 71 nM. Further, the Ratio Ki in data set [1] amounted to 0.1. In addition, the values for the IC50 (in the data set with L6; in data set [3]) were 58200 nM and 4 nM, respectively. Further, the selectivity ratio in data set [2] was 14600.
In the case of `N#CC1(NC(=O)[C@H](Cc2ccc(OC(F)(F)F)c(Cl)c2)NC(=O)c2cnn(C3CCOCC3)n2)CC1`, the inhibition constant Ki worked out at 112 nM at Procathepsin L and 18 nM at Rhodesain. For the same molecule, in data set [1], the Ratio Ki worked out at 6.2. For the same molecule, the values for the IC50 (in the data set with L6; in data set [3]) were over 100000 nM and 13 nM, respectively. In data set [5], this molecule displayed a log distribution coefficient (logD) at 100 µM of 3.33. In data set [4], this molecule came in with a solubility of 90 µg/mL (≈ 171 µM).
On to `CC(C)C[C@H](NC(=O)c1cnn(-c2ccc(F)cc2)n1)C(=O)NC1(C#N)CC1`, for which the Ratio Ki in data set [1] lay within 18 to 507. At Rhodesain, the Ki came to 23 nM. Besides, the concentration for half-maximal inhibition (IC50) in data set [3] is 2200 nM. The same molecule yielded a pH-dependent lipophilicity (logD) at 100 µM in data set [5] of 3.3. The molecule further yielded a solubility in data set [4] of 42 µg/mL (≈ 109 µM).
